{"data": "Published values collected from several papers", "observed": "cell growth or viability", "note": "Protocols differ between the studies behind these lines."}
{"Compound": "COc1cc2c(c3c1C(=O)C[C@@H](c1ccccc1)O3)[C@H]1[C@@H](O2)OC(C)(C)[C@@H]1OC(C)=O", "cell line": "Raji", "technique": "MTS", "time": "48 h", "endpoint": "IC50", "result": "> 10000 nM"}
{"Compound": "C=CC(=O)Nc1cc(Nc2nccc(-c3cn(C)c4ccccc34)n2)c(OC)cc1N(C)CCN(C)C", "cell line": "PC-9", "time": "72 h", "endpoint": "IC50", "result": "8 nM"}
{"Compound": "COc1c2ccoc2cc2oc(=O)ccc12", "cell line": "HCT-116", "technique": "WST-1", "time": "48 h", "endpoint": "IC50", "result": "29000 nM"}
{"Compound": "Cc1cccc2[nH]cc(CNCC3(N4CCCC4)COC3)c12", "cell line": "U-87 MG", "concentration": "30 µM", "time": "48 h", "endpoint": "viability", "result": "52.5%"}
{"Compound": "N.N.[Cl][Pt][Cl]", "cell line": "HCT-116", "time": "24 h", "endpoint": "IC50", "result": "35600 nM"}
{"Compound": "Cc1cc(N(CCO)CCO)ccc1C(=O)O", "cell line": "SN12K1", "endpoint": "IC50", "result": "> 10 µg/mL"}
{"Compound": "CC1=C(O)C(=O)C=C2C1=CC=C1[C@@]2(C)CC[C@@]2(C)[C@@H]3C[C@](C)(C(=O)O)CC[C@]3(C)CC[C@]12C", "cell line": "AGS", "technique": "MTT", "time": "48 h", "endpoint": "IC50", "result": "390 nM"}
{"Compound": "CC[C@@]1(OC(=O)[C@@H](N)Cc2ccccc2)C(=O)OCc2c1cc1n(c2=O)Cc2cc3cc4c(cc3nc2-1)OCO4", "cell line": "HCT-116", "technique": "MTT", "endpoint": "IC50", "result": "38 nM"}
{"Compound": "Cc1cccc2c(CNCC3(N4CCCC4)COC3)c[nH]c12", "cell line": "U-87 MG", "concentration": "30 µM", "time": "48 h", "endpoint": "viability", "result": "3.42%"}
{"Compound": "CC[C@@]1(OC(=O)CN)C(=O)OCc2c1cc1n(c2=O)Cc2cc3cc4c(cc3nc2-1)OCO4", "cell line": "HCT-116", "technique": "MTT", "endpoint": "IC50", "result": "25 nM"}
{"Compound": "Cc1cccc(-n2ncc(Cl)c(Cl)c2=O)c1", "cell line": "PC-9", "technique": "resazurin", "time": "96 h", "endpoint": "IC50", "result": "650 nM"}
{"Compound": "CC[C@@]1(OC(=O)[C@H](C)N)C(=O)OCc2c1cc1n(c2=O)Cc2cc3cc4c(cc3nc2-1)OCO4", "cell line": "HCT-116", "technique": "MTT", "endpoint": "IC50", "result": "80 nM"}
{"Compound": "CN[C@@H]1C[C@H]2O[C@@](C)([C@@H]1OC)n1c3ccccc3c3c4c(c5c6ccccc6n2c5c31)C(=O)NC4", "cell line": "SHP77", "technique": "MTT", "endpoint": "IC50", "result": "16 nM"}
